These results are taken from ChEMBL document CHEMBL1147184, “Design and synthesis of long-acting inhibitors of dipeptidyl peptidase IV” (Bioorg Med Chem, 2007).

Calls of active or inactive are those of the source.

The species named for data set [1] is Rattus norvegicus. As to the kind of experiment: animal or person. The note with it: Sprague-Dawley, Plasma, po, 10 h, read-out: Inhibition.
The test system of data set [2] is Rattus norvegicus. As to the kind of experiment: Ex vivo inhibition of DPP4 in Sprague-Dawley rat plasma at 1 mg/kg, po after 6 hrs. The format is functional. Put shortly:
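Male SD rats, 6–7 weeks old, fasted at least 8 h, given a single oral dose of 1 mg/kg in 0.5% methylcellulose. Jugular blood taken before dosing and up to 10 h after. Plasma mixed 1:1 with 60 µM Gly-Pro-AMC. Initial rate taken from AMC fluorescence (ex 355/em 460 nm) at 37 °C. Percent inhibition calculated against basal activity.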

Data set [3] is described as follows: Stability in Tris buffer at pH 7.4. Type of data set: physicochemical. Put shortly:
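Compound at 1 mg/mL in 100 mM Tris buffer, pH 7.4, held at room temperature. Remaining parent measured by LC/MS peak area at 0, 2, 6 and 24 h. Half-life obtained from a linear first-order fit of log(peak area/time-zero area) against time.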

A short description of data set [4]: Oral bioavailability in Sprague-Dawley rat at 1 mg/5 ml/kg, po. Type of data set: ADME, organism-based. The following applies: in vivo, 1 mg/kg. Put shortly: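 Male SD rats, 5–7 weeks old, fasted 24 h, n = 3 per route. Oral dose 1 mg/5 mL/kg in 0.5% methylcellulose. Slow iv bolus of 0.3 mg/2 mL/kg in saline via jugular vein. Jugular blood sampled from 0 to 24 h; plasma analysed by LC/MS/MS. F = (AUCpo/Dpo)/(AUCiv/Div) × 100.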

A short description of data set [5]: Drug level in blood of Sprague-Dawley rat at 1 mg/kg, po after 0.25 hrs in absence of glucuronidase. The note with it: read-out: Drug uptake. Details: dose 1 mg/kg, route oral. Type of data set: ADME, organism-based. Put shortly:
(§1)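 Male SD rats, fasted 24 h, given a single oral dose of 1 mg/kg as a solution in 0.5% methylcellulose. Blood drawn from the jugular vein. Plasma protein precipitated with acetonitrile, supernatant evaporated and reconstituted in mobile phase, then analysed by LC/MS/MS with no β-glucuronidase/arylsulfatase step.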

Data set [6] is described as follows: Oral bioavailability in Sprague-Dawley rat at 10 mg/5 ml/kg, po. Type of data set: ADME, organism-based. The following applies: in vivo, 10 mg/kg. Put shortly:
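Male SD rats, 5–7 weeks old, fasted 24 h. Oral dose 10 mg/5 mL/kg in 0.5% methylcellulose compared with iv bolus of 0.3 mg/2 mL/kg in saline via jugular vein. Plasma sampled from 0 to 24 h and measured by LC/MS/MS. F calculated from dose-normalised AUC ratio, po over iv.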

Data set [7] addresses Dipeptidyl peptidase 4 (Rattus norvegicus) (UniProt P14740). Briefly: Inhibition of DPP4 in rat liver microsomes in presence of UDPGA. The note with it: Microsome.
A short description of data set [8]: Drug level in blood of Sprague-Dawley rat at 1 mg/kg, po after 6 hrs in absence of glucuronidase. Type of data set: ADME, organism-based. Details: dose 1 mg/kg, route oral. The note with it: read-out: Drug uptake. Put shortly:
as §1

Data set [9] can be described thus: Drug level in blood of Sprague-Dawley rat at 1 mg/kg, po after 2 hrs in absence of glucuronidase. Type of data set: ADME, organism-based. On the set-up: dose 1 mg/kg, route oral. The following applies: read-out: Drug uptake. Put shortly: as §1
The subject of data set [10] is Rattus norvegicus. As to the kind of experiment: Effect on plasma glucose level in orally dosed Sprague-Dawley rat by OGTT assay. Type of data set: functional, organism-based. Summed up:
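Male SD rats (400–460 g) fasted at least 20 h. Vehicle (0.5% methylcellulose) or drug at 0.01, 0.03 or 0.1 mg/kg given po at −30 min, then oral glucose 1 g/kg at 0 min. Tail blood taken at −5, 5, 10, 15, 30, 60 and 120 min. Plasma glucose read by glucose oxidase–peroxidase dye method. Mean ± SE, n = 8; Student's t-test vs vehicle.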

Dipeptidyl peptidase 4 (Rattus norvegicus), sequence (P14740 whole entry, looked up): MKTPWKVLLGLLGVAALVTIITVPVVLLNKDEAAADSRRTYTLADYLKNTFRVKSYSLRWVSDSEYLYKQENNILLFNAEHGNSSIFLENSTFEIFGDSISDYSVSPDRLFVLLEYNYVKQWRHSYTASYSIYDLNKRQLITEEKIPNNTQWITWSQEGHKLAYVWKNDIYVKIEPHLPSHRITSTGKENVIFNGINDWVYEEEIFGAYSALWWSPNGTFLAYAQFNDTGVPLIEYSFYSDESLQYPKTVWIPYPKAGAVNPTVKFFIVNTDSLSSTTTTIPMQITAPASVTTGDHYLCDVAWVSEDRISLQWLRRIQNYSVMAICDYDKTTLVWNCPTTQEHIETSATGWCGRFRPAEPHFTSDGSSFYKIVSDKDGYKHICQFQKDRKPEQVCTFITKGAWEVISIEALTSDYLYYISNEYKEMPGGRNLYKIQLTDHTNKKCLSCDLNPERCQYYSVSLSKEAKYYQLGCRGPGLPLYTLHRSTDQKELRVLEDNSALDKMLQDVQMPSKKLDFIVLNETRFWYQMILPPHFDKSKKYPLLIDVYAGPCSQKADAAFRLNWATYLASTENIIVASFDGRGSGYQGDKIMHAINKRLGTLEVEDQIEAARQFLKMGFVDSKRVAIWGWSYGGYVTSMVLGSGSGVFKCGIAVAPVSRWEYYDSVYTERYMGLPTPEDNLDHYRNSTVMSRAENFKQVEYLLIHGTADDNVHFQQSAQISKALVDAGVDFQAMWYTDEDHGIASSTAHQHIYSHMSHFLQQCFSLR

As usually defined, the half-life is the time needed for the level to fall by half in the phase considered. A low value points to fast loss. For `COc1cc(O)cc(OC)c1[C@@H]1CN[C@H](C(=O)N2CCC[C@H]2C#N)C1`, the inhibition in vivo at 1 mg/kg in the data set listed under Rattus norvegicus [1] was found to be 66%; with Rattus norvegicus [2], 81%. The half-life in data set [3] was 59 h.
On to `N#C[C@@H]1CCCN1C(=O)[C@@H]1C[C@H](c2ccc(O)cc2)CN1`, for which the inhibition in vivo at 1 mg/kg in the data set on Rattus norvegicus [2] turned out to be 85%. This molecule had a half-life in [3] of 21 h.
As to `N#C[C@@H]1CCCN1C(=O)[C@@H]1CCCN1`, the inhibition in vivo at 1 mg/kg in the data set with Rattus norvegicus [2] turned out to be 20%.
Usually bioavailability stands for dose-corrected exposure relative to a reference, in per cent. A higher bioavailability goes with good availability. Consider `COc1c(O)ccc(C)c1[C@@H]1CN[C@H](C(=O)N2CCC[C@H]2C#N)C1`, for which the inhibition in vivo at 1 mg/kg worked out at 86% in the data set listed under Rattus norvegicus [1] and 94% in the data set with Rattus norvegicus [2]. Moreover, the bioavailability in data set [4] was determined as 2%.
With `CCc1cc(O)cc(C)c1[C@@H]1CN[C@H](C(=O)N2CCC[C@H]2C#N)C1`, the inhibition in vivo at 1 mg/kg in the data set with Rattus norvegicus [2] was 86%. This molecule also gave a half-life in data set [3] of 39 h.
On to `N#C[C@@H]1CCCN1C(=O)[C@@H]1C[C@@H](c2ccccc2)CN1`, for which, in the data set with Rattus norvegicus [2], the inhibition in vivo at 1 mg/kg came to 17%.
On to `Cc1cccc(C)c1[C@@H]1CN[C@H](C(=O)N2CCC[C@H]2C#N)C1`, for which the inhibition in vivo at 1 mg/kg with Rattus norvegicus [2] was 91%.
In the data set with Rattus norvegicus [2], `C=C(C)C[C@@H]1CN[C@H](C(=O)N2CCC[C@H]2C#N)C1` had an inhibition in vivo at 1 mg/kg of 27%.
Regarding `Cc1cc(O)cc(C)c1[C@@H]1CN[C@H](C(=O)N2CCC[C@H]2C#N)C1`, the inhibition in vivo at 1 mg/kg in the data set filed under Rattus norvegicus [1] turned out to be 57%; in the data set with Rattus norvegicus [2] it was 88%. In data set [3], this molecule had a half-life of 31 h. For the same molecule, the bioavailability in data set [4] is 3%.
In the data set on Rattus norvegicus [2], `N#C[C@@H]1CCCN1C(=O)[C@@H]1C[C@H](c2ccccc2)CN1` had an inhibition in vivo at 1 mg/kg of 60%.
In the case of `COc1cc(O)cc(C)c1[C@@H]1CN[C@H](C(=O)N2CCC[C@H]2C#N)C1`, the concentration at 0.25 h in data set [5] turned out to be 0.49 ng/mL. Besides, the figures for the inhibition in vivo at 1 mg/kg in the data set listed under Rattus norvegicus [1] and in the data set with Rattus norvegicus [2] were 73% and 90%, respectively. The half-life in data set [3] was 49 h. The bioavailability in [6] is 0.1%. The result in data set [7] was Active.
In the case of `Cc1cc(C)c([C@@H]2CN[C@H](C(=O)N3CCC[C@H]3C#N)C2)c(C)c1O`, the concentration at 0.25 h in [5] was 9.7 ng/mL. For the same molecule, the inhibition in vivo at 1 mg/kg with Rattus norvegicus [2] stood at 39%. In addition, the half-life in data set [3] is 40 h. Moreover, the concentration at 6 h in data set [8] was found to be 0.95 ng/mL. In addition, in data set [9], the concentration at 2 h came out at 0.65 ng/mL.
Turning to `N#C[C@@H]1CCCN1C(=O)[C@@H]1C[C@H](c2cccc(O)c2)CN1`, the inhibition in vivo at 1 mg/kg with Rattus norvegicus [2] was 77%. The same molecule showed a half-life in [3] of 20 h.
As for `CC(C)C[C@@H]1CN[C@H](C(=O)N2CCC[C@H]2C#N)C1`, the inhibition in vivo at 1 mg/kg in the data set with Rattus norvegicus [2] stood at 40%.
Take `N#C[C@@H]1CCCN1C(=O)[C@@H]1C[C@H](c2ccccc2O)CN1`: the inhibition in vivo at 1 mg/kg with Rattus norvegicus [2] turned out to be 43%. This molecule also had a half-life in data set [3] of 3.2 h.
`Cc1ccc(O)c(C)c1[C@@H]1CN[C@H](C(=O)N2CCC[C@H]2C#N)C1`: in the data set on Rattus norvegicus [10], the Activity entry is “Dose-dependent effect”. Also, the results for the inhibition in vivo at 1 mg/kg in the data set filed under Rattus norvegicus [1] and with Rattus norvegicus [2] were 83% and 95%, respectively. Further, in data set [3], the half-life was 65 h.
Regarding `C=CC[C@@H]1CN[C@H](C(=O)N2CCC[C@H]2C#N)C1`, the inhibition in vivo at 1 mg/kg in the data set on Rattus norvegicus [2] was 38%.
With `N#C[C@@H]1CCCN1C(=O)[C@@H]1C[C@H](C2C3CC4CC(C3)CC2C4)CN1` (stereo not given in full), in the data set on Rattus norvegicus [2], the inhibition in vivo at 1 mg/kg came to 47%.
Regarding `CCOc1cc(O)cc(OCC)c1[C@@H]1CN[C@H](C(=O)N2CCC[C@H]2C#N)C1`, the inhibition in vivo at 1 mg/kg in the data set filed under Rattus norvegicus [1] is 50%; with Rattus norvegicus [2], 79%.
In turn, `CCC[C@@H]1CN[C@H](C(=O)N2CCC[C@H]2C#N)C1` yielded an inhibition in vivo at 1 mg/kg in the data set with Rattus norvegicus [2] of 50%.
The same measure, in the same setting: the figure for `N#C[C@@H]1CCCN1C(=O)[C@@H]1C[C@H](C2CCCCC2)CN1` is 38%.
